Activity calls are given as the source filed them. The calls are words filed in the database; no cut-off is given here.
Assays:
Trypanosoma cruzi = experiment: Growth inhibition of trypomastigote form of Trypanosoma cruzi Y infected in human U2OS cells at 50 uM measured after 72 hrs by DRAQ5 DNA dye based confocal microscopic analysis relative to control; type: organism-based; details: for growth inhibition (GI): trypanosoma cruzi, 50 µM
Leishmania infantum = experiment: Growth inhibition of luciferase expressing Leishmania infantum axenic amastigotes infected in human THP1 cells at 10 uM measured after 72 hrs by steady-glo luminescence assay relative to control; type: organism-based; details: leishmania infantum, 72 h, 10 µM
Pteridine reductase 1 = target: T1, Pteridine reductase 1 (Leishmania major, UniProt Q01782); experiment: Inhibition of Leishmania major pteridine reductase 1 using di-hydrobiopterine as substrate in presence of NADPH
T1 sequence (Q01782 whole entry): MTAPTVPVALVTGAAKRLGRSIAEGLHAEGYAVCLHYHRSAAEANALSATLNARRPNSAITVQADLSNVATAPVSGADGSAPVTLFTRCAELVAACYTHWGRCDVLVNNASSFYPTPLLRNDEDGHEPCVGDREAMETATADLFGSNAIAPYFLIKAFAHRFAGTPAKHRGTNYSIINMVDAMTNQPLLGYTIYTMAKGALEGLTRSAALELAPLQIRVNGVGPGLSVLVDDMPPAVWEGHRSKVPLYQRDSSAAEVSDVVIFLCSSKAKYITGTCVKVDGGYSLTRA
How it was run: (§1)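 Photometric PTR1 assay with NADPH and dihydrobiopterin substrate. H₄B formation is coupled non-enzymatically to cytochrome c reduction, read as signal increase at 550 nm.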

[1] = Inhibition of N-terminal His-tagged Trypanosoma brucei pteridine reductase 1 using di-hydrobiopterine as substrate measured at 1 min interval for 50 mins in presence of NADPH; how it was run: as §1
Trypanosoma brucei [2] = experiment: Inhibition of N-terminal His-tagged Trypanosoma brucei pteridine reductase 1 at 50 uM using di-hydrobiopterine as substrate measured at 1 min interval for 50 mins in presence of NADPH relative to control; how it was run: as §1
[3] = target: T2, Pteridine reductase 1 (Leishmania major) (UniProt Q01782); experiment: Inhibition of Leishmania major pteridine reductase 1 at 50 uM using di-hydrobiopterine as substrate in presence of NADPH relative to control; how it was run: as §1
T2 sequence (whole entry): T1 sequence (Q01782 whole entry)

Trypanosoma brucei [4] = experiment: Growth inhibition of Trypanosoma brucei bloodstream forms at 10 uM measured after 72 hrs by resazurin-based fluorescence assay relative to control; type: organism-based; details: for inhibition at 10 µM: Trypanosoma brucei, read-out: GI
Trypanosoma brucei [5] = experiment: Inhibition of PTR1 in Trypanosoma brucei bloodstream forms assessed as potentiation of methotrexate-induced parasitic cell growth inhibition at 10 uM measured after 72 hrs by resazurin-based fluorescence assay (reference value: 19 +/- 6%)
How it was run: (§2)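 Bloodstream-form T. brucei resazurin assay: 72 h at 37 °C, 5% CO₂, then fluorescence at ex 540/em 620 nm. Benzothiazole was tested at 10 μM alone and with 4 μM methotrexate. The index is the combination's activity divided by the sum of the activities of 10 μM benzothiazole and 4 μM methotrexate given separately.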

Trypanosoma brucei [6] = experiment: Inhibition of PTR1 in Trypanosoma brucei bloodstream forms assessed as potentiation of methotrexate-induced parasitic cell growth inhibition by measuring potentiation index at 10 uM measured after 72 hrs by resazurin-based fluorescence assay relative to control (methotrexate); type: functional; how it was run: as §2
Cytochrome P450 1A2 = target: T3, Cytochrome P450 1A2 (Homo sapiens, UniProt P05177); experiment: Inhibition of human CYP1A2 expressed in baculovirus infected insect cells using beetle D-luciferin as substrate preincubated for 30 mins followed by NADPH addition and measured after 30 mins by CYP450-Glo assay
T3 sequence (P05177 whole entry): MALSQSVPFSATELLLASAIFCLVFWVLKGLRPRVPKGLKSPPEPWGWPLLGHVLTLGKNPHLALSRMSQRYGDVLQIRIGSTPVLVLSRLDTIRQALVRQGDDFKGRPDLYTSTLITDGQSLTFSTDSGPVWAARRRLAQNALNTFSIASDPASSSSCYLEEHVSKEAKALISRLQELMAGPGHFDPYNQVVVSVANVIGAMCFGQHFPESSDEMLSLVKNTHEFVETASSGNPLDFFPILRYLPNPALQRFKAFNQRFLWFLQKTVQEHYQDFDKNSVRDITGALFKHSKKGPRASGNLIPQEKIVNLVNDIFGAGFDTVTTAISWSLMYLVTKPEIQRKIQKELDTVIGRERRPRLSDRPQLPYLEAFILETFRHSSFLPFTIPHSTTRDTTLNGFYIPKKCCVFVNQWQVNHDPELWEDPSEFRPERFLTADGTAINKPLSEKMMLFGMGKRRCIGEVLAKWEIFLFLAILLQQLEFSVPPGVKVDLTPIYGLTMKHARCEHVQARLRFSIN

Cytochrome P450 2C9 = Cytochrome P450 2C9 (Homo sapiens, UniProt P11712); experiment: Inhibition of human CYP2C9 expressed in baculovirus infected insect cells using beetle D-luciferin as substrate preincubated for 30 mins followed by NADPH addition and measured after 30 mins by CYP450-Glo assay
Cytochrome P450 2C19 = Cytochrome P450 2C19 (Homo sapiens, UniProt P33261); experiment: Inhibition of human CYP2C19 expressed in baculovirus infected insect cells using beetle D-luciferin as substrate preincubated for 30 mins followed by NADPH addition and measured after 30 mins by CYP450-Glo assay
Cytochrome P450 2D6 = Cytochrome P450 2D6 (Homo sapiens, UniProt P10635); experiment: Inhibition of human CYP2D6 expressed in baculovirus infected insect cells using beetle D-luciferin as substrate preincubated for 30 mins followed by NADPH addition and measured after 30 mins by CYP450-Glo assay
Cytochrome P450 3A4 = Cytochrome P450 3A4 (Homo sapiens, UniProt P08684); experiment: Inhibition of human CYP3A4 expressed in baculovirus infected insect cells using beetle D-luciferin as substrate preincubated for 30 mins followed by NADPH addition and measured after 30 mins by CYP450-Glo assay
[7] = Cytotoxicity against human A549 cells after 48 hrs by Celltiter-glo assay; type: cell-based
[8] = Cytotoxicity against human THP1 cells after 72 hrs by MTT assay; type: cell-based, THP-1; details: read-out: NOAEL
[9] = Cytotoxicity against human U2OS cells assessed as reduction in cell number; type: cell-based
[10] = Mitochondrial toxicity in human 786-O cells measured after 6 hrs by MitoTracker Red chloromethyl-X-rosamine based assay; type: cell-based, 786-0
[11] = Selectivity ratio of IC50 for Leishmania major pteridine reductase 1 to IC50 for N-terminal His-tagged Trypanosoma brucei pteridine reductase 1
[12] = target: Voltage-gated inwardly rectifying potassium channel KCNH2 (Homo sapiens, UniProt Q12809); experiment: Displacement of Tracer Red from human ERG by fluorescence polarization assay
Chain of Voltage-gated inwardly rectifying potassium channel KCNH2 (Q12809 whole entry): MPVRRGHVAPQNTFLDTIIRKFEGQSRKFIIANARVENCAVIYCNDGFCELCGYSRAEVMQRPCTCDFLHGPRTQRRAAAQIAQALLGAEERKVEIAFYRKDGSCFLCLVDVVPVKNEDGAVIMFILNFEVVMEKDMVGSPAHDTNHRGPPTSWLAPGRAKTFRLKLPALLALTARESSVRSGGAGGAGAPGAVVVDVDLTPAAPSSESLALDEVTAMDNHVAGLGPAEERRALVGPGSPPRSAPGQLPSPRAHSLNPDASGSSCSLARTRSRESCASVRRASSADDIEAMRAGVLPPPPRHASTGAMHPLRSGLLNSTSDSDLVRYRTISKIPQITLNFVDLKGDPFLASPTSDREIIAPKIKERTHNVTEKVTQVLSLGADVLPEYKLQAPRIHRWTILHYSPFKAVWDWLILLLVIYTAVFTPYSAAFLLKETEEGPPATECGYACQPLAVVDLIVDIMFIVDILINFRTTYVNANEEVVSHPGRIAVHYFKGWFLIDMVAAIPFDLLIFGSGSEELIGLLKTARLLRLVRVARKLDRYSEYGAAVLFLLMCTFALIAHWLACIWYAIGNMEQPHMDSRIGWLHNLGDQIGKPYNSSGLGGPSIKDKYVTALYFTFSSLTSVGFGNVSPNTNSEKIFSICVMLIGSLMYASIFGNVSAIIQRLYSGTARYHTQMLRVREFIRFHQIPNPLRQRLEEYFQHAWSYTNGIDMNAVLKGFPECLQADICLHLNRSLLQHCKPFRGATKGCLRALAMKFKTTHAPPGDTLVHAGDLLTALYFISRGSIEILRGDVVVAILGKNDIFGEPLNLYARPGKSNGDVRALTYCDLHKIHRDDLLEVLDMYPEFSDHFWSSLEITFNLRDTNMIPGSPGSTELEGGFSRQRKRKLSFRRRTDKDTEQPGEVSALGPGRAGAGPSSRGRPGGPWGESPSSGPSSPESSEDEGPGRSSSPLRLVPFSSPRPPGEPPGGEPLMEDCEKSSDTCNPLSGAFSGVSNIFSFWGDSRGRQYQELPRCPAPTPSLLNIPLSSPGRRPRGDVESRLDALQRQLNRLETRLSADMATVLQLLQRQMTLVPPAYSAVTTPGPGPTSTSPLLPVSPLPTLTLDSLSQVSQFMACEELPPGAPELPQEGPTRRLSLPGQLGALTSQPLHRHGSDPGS

Chain of Cytochrome P450 2D6 (P10635 whole entry): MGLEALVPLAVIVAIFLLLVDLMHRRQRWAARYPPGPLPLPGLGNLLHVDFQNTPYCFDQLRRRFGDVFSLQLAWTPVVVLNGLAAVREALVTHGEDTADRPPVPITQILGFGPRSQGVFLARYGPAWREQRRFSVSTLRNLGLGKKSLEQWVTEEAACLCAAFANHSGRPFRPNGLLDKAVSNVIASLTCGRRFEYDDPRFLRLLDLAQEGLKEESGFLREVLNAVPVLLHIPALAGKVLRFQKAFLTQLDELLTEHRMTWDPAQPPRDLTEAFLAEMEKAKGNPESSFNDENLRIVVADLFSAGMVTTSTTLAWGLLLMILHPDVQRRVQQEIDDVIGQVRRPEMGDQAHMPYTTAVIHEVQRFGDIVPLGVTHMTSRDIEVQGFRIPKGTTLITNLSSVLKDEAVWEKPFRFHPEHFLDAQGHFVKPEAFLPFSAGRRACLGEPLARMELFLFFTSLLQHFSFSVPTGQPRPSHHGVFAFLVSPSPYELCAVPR
Chain of Cytochrome P450 2C19 (P33261 whole entry): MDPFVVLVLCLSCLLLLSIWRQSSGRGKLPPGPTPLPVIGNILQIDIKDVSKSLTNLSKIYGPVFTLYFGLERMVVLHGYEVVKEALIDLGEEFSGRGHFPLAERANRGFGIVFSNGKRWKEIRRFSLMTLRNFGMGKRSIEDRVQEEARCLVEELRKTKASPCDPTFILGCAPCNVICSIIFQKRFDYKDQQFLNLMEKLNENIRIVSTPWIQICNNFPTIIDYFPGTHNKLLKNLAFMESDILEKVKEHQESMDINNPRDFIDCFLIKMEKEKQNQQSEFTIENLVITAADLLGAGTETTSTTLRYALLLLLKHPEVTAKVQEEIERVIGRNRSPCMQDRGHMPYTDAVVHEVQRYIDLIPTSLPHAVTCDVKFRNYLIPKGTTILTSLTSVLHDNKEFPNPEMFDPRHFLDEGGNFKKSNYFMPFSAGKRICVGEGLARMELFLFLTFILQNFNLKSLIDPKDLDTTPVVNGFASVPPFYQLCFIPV
Chain of Cytochrome P450 2C9 (P11712 whole entry): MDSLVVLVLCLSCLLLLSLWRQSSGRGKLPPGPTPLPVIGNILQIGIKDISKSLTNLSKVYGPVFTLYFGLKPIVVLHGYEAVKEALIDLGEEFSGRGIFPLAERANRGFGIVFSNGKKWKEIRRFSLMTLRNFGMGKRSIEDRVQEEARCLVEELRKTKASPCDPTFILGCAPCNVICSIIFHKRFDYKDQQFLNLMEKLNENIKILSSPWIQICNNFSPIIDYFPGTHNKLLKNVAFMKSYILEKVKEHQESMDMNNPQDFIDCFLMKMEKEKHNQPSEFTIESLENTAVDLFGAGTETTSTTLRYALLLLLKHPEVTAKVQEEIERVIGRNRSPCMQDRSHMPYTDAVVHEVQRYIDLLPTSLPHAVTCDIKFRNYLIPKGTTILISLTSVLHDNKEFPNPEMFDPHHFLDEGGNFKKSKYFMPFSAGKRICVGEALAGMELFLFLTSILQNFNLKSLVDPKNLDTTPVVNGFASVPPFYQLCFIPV
Chain of Cytochrome P450 3A4 (P08684 whole entry): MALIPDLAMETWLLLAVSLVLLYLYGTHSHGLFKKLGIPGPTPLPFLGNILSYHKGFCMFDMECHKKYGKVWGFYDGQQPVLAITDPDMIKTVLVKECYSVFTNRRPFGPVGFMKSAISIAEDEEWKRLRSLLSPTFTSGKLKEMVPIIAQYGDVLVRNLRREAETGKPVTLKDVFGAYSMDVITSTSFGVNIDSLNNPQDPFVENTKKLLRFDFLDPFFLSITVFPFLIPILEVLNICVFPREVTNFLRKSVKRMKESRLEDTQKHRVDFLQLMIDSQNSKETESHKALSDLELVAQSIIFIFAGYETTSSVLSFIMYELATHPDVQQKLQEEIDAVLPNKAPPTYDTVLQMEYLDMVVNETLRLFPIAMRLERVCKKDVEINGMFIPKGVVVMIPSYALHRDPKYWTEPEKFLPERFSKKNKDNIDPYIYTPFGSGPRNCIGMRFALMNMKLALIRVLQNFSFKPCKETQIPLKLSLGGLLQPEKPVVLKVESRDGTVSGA

IC50 (Pteridine reductase 1; read-out: IC50) [µM]	IC50 [1] [µM]	inhibition (Trypanosoma brucei [2]) [%]	inhibition [3]	IC50 (Cytochrome P450 1A2) [µM]	IC50 (Cytochrome P450 2C9) [µM]	IC50 (Cytochrome P450 2C19) [µM]	IC50 (Cytochrome P450 2D6) [µM]	IC50 (Cytochrome P450 3A4) [µM]	Ratio IC50 [11]	SMILES	growth inhibition (GI) (Leishmania infantum)	inhibition at 10 µM (Trypanosoma brucei [4]) [%]	GI50 at 48 h [7] [µM]	MNTC at 72 h [8] [µM]	GI50 [9] [µM]	IC50 at 6 h [10] [µM]	growth inhibition (GI) (Trypanosoma cruzi)	IC50 [12] [µM]	further results
12.4	0.35	> 60	> 60%	> 25	10 to 25	< 10	< 10	< 10	2 to 100	N#Cc1ccc(CSc2ccc3nc(N)sc3c2)cc1	Non-Toxic	29 to 35	> 25	> 25	> 25	< 10			inhibition at 50 µM (Trypanosoma cruzi; Trypanosoma cruzi, Y, U2OS, read-out: GI): 27.3%; growth inhibition (GI) (Trypanosoma brucei [5]): 63%; Ratio (Trypanosoma brucei [6]): 1.3
	13.4	> 60	inactive	< 10	> 25	> 25	< 10	10 to 25	2 to 100	Nc1nc2ccc(OCc3ccccc3)cc2s1	Non-Toxic	28	> 25	> 25	> 25	> 25	Non-Toxic	< 10	IC50 (Pteridine reductase 1): Not Active
73.3	42.9	> 60	> 60%	> 25	> 25	> 25	> 25	> 25	2 to 100	N#Cc1ccc(CNC(=O)c2ccc3nc(N)sc3c2)cc1	Non-Toxic	8	> 25	> 25	> 25	> 25	Non-Toxic	> 25	
81	1.9	> 60	> 60%	< 10	> 25	< 10	< 10	10 to 25	2 to 100	Nc1nc2ccc(SCc3ccccc3)cc2s1	Non-Toxic	14	> 25	10 to 25	> 25	> 25	Non-Toxic	> 25	
50	24.3	> 60	> 60%	> 25	< 10	< 10	< 10	< 10	2 to 100	COC(=O)C1CCN(C(=O)c2ccc(CS(=O)(=O)c3ccc4nc(N)sc4c3)cc2)CC1	Non-Toxic		> 25	> 25	> 25	> 25	Non-Toxic	> 25	growth inhibition (GI) (Trypanosoma brucei [4]; trypanosoma brucei, 10 µM): Non-Toxic
15.2	11.4	> 60	> 60%	< 10	< 10	10 to 25	< 10	< 10	2 to 100	Nc1nc2c(C(=O)N(Cc3ccccc3)Cc3ccc(Cl)c(Cl)c3)cc(O)c(O)c2s1	Non-Toxic	25	> 25	10 to 25	10 to 25	> 25	Non-Toxic	< 10	
	3	> 60	55.5%	> 25	> 25	10 to 25	< 10	< 10	2 to 100	N#Cc1ccc(CS(=O)(=O)c2ccc3nc(N)sc3c2)cc1	Non-Toxic	9 to 13	> 25	> 25	> 25	> 25	Non-Toxic	> 25	growth inhibition (GI) (Trypanosoma brucei [5]): 48%; Ratio (Trypanosoma brucei [6]): 1.5

— ChEMBL document CHEMBL4387708, “Enhancement of Benzothiazoles as Pteridine Reductase-1 Inhibitors for the Treatment of Trypanosomatidic Infections” (J Med Chem, 2019)
